Experimental data taken from ChEMBL document CHEMBL1123815, “Heteroarotinoids. Synthesis, characterization, and biological activity in terms of an assessment of these systems to inhibit the induction of ornithine decarboxylase activity and to induce terminal differentiation of HL-60 cells” (J Med Chem, 1987).
Values belong to the molecule of their own block, whether it stands above or below them.

Assays:
Type in all cases: functional
[1] = molecular target: T1, Ornithine decarboxylase (Mus musculus) (UniProt P00860); assay: Inhibition of TPA induced ODC(Ornithine decarboxylase) activity in mice epidermis at 34 nmol in the presence of TPA
T1 sequence (whole entry): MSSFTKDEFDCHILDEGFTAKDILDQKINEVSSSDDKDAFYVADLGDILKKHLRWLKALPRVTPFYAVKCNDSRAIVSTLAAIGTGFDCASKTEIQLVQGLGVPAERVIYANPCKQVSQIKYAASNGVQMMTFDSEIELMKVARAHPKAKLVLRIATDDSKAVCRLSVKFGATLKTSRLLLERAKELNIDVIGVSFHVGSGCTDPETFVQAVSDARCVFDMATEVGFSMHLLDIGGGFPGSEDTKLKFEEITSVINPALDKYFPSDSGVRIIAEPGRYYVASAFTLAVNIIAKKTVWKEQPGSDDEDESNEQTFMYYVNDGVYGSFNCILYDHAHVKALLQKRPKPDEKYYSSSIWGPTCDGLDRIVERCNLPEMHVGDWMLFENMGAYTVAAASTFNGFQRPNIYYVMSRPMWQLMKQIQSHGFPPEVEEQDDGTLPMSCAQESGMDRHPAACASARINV
Summary of the method: (§1)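 Mouse epidermis in vivo: retinoid applied to shaved back 1 h before topical 10 nmol TPA. Mice killed 5 h after TPA. Epidermis separated, homogenized and centrifuged at 30000 g. Soluble ODC activity measured as nmol CO2 released per 30 or 60 min per mg protein. Values are mean ± SE of three groups of three mice. Percent inhibition = (acetone+TPA ODC − retinoid ODC)/(acetone+TPA ODC) × 100.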

[2] = molecular target: T1, Ornithine decarboxylase (Mus musculus); assay: Inhibition of TPA induced ODC(Ornithine decarboxylase) activity in mice epidermis at 34 nmol in the presence of TPA compared to control value; summary of the method: as §1
[3] = molecular target: T1, Ornithine decarboxylase (Mus musculus); assay: Inhibition of TPA induced ODC(Ornithine decarboxylase) activity in mice epidermis at 17 nmol in the presence of TPA; summary of the method: as §1
[4] = molecular target: T1, Ornithine decarboxylase (Mus musculus); assay: Inhibition of TPA induced ODC(Ornithine decarboxylase) activity in mice epidermis at 0 nmol in the presence of acetone; summary of the method: as §1
[5] = molecular target: T1, Ornithine decarboxylase (Mus musculus); assay: Inhibition of TPA induced ODC(Ornithine decarboxylase) activity in mice epidermis at 17 nmol in the presence of TPA compared to control value; summary of the method: as §1
[6] = molecular target: T1, Ornithine decarboxylase (Mus musculus); assay: Inhibition of TPA induced ODC(Ornithine decarboxylase) activity in mice epidermis at 0 nmol in the presence of acetone+TPA; summary of the method: as §1
[7] = molecular target: T1, Ornithine decarboxylase (Mus musculus); assay: Inhibition of TPA induced ODC(Ornithine decarboxylase) activity in mice epidermis at 34 nmol in the presence of trans-retinoic acid + TPA; summary of the method: as §1
[8] = molecular target: T1, Ornithine decarboxylase (Mus musculus); assay: Inhibition of TPA induced ODC(Ornithine decarboxylase) activity in mice epidermis at 34 nmol in the presence of trans-retinoic acid + TPA compared to control value; summary of the method: as §1
[9] = molecular target: T1, Ornithine decarboxylase (Mus musculus); assay: Inhibition of TPA induced ODC(Ornithine decarboxylase) activity in mice epidermis at 17 nmol in the presence of 13-cis-retinoic acid + TPA; summary of the method: as §1
[10] = molecular target: T1, Ornithine decarboxylase (Mus musculus); assay: Inhibition of TPA induced ODC(Ornithine decarboxylase) activity in mice epidermis at 0 nmol in the presence of acetone + TPA; summary of the method: as §1
[11] = molecular target: T1, Ornithine decarboxylase (Mus musculus); assay: Inhibition of TPA induced ODC(Ornithine decarboxylase) activity in mice epidermis at 17 nmol in the presence of 13-cis-retinoic acid + TPA compared to control value; summary of the method: as §1
[12] = molecular target: T1, Ornithine decarboxylase (Mus musculus); assay: Inhibition of TPA induced ODC(Ornithine decarboxylase) activity in mice epidermis at 0 nmol in the presence of acetone+ TPA; summary of the method: as §1

Compound: COC(=O)c1ccc(/C=C(\C)c2ccc3c(c2)C(C)(C)CO3)cc1
ODC activity ((nM of CO2) hr-1 (mg of protein)-1) [1]: 1.5 | inhibition [2]: 72%

Compound: C/C(=C\c1ccc(C#N)cc1)c1ccc2c(c1)C(C)(C)CCO2
ODC activity ((nM of CO2) hr-1 (mg of protein)-1) [1]: 1.77 | inhibition [2]: 0%

Compound: C/C(=C\c1ccc(C=O)cc1)c1ccc2c(c1)C(C)(C)CCO2
ODC activity ((nM of CO2) hr-1 (mg of protein)-1) [1]: 3.5 | inhibition [2]: 34%

Compound: CC(/C=C/C=C(\C)c1ccc2c(c1)C(C)(C)CCO2)=C\C(=O)O
ODC activity ((nM of CO2) hr-1 (mg of protein)-1) [1]: 1.4 | inhibition [2]: 74%

Further lines, results first:

ODC activity ((nM of CO2) 30min-1 (mg of protein)-1) [3]: 0 | ODC activity ((nM of CO2) 30min-1 (mg of protein)-1) [4]: 0 | inhibition [5]: 100%
Compound: CCOC(=O)/C=C(C)/C=C/C=C(\C)c1ccc2c(c1)C(C)(C)CCS2

ODC activity [6]: 5.3 | ODC activity ((nM of CO2) hr-1 (mg of protein)-1) [1]: 1.7 | ODC activity [7]: 1 | inhibition [2]: 68% | inhibition [8]: 81%
Compound: C/C(=C\c1ccc(CO)cc1)c1ccc2c(c1)C(C)(C)CCO2

ODC activity ((nM of CO2) hr-1 (mg of protein)-1) [1]: 0.97 | inhibition [2]: 42%
Compound: CC(/C=C/C=C(\C)c1ccc2c(c1)C(C)(C)CCS2)=C\C(=O)OCCN1C(=O)c2ccccc2C1=O

ODC activity ((nM of CO2) 30min-1 (mg of protein)-1) [9]: 0.1 | ODC activity ((nM of CO2) 30min-1 (mg of protein)-1) [3]: 0.1 | ODC activity ((nM of CO2) 30min-1 (mg of protein)-1) [4]: 0 | ODC activity ((nM of CO2) 30min-1 (mg of protein)-1) [10]: 0.9 | inhibition [11]: 89% | inhibition [5]: 89%
Compound: CC(/C=C/C=C(\C)c1ccc2c(c1)C(C)(C)CCS2)=C\C(=O)O

ODC activity ((nM of CO2) hr-1 (mg of protein)-1) [9]: 0.14 | ODC activity ((nM of CO2) hr-1 (mg of protein)-1) [1]: 0.95 | ODC activity ((nM of CO2) hr-1 (mg of protein)-1) [12]: 1.67 | inhibition [11]: 92% | inhibition [2]: 43%
Compound: COC(=O)c1ccc(/C=C(\C)c2ccc3c(c2)C(C)(C)CCO3)cc1
